In paper PMC3987113 (Toxicology and applied pharmacology, 2009):
“And” between values parts separate entries of the source, which are not always exact repeats. Equal values may be shown once. “Also recorded” adds a separate entry of the source. Read-outs that look alike come from different tables or passages of the source.

Assays:
[1] = Body and liver weights, 24 h dose-response study; format: in vivo, C57BL/6 mice; conditions: for Liver weight / Relative liver weight / Body weight gain / Terminal body weight: 24 h; for Liver weight / Relative liver weight / Terminal body weight: mean ± SD, n=5; for Body weight gain: terminal body weight divided by body weight prior to dosing; for Terminal body weight: single gavage
Method in brief: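 Immature ovariectomized female C57BL/6 mice, acclimatized 3 days, received a single oral gavage on PND 28 of 1, 3, 10, 30, 100 or 300 mg/kg test compound or sesame oil vehicle (0.1 ml), n=5 per group, sacrificed 24 h later. Compound was dissolved in acetone, diluted in sesame oil and the acetone evaporated under nitrogen. Analysis by ANOVA with Tukey's or Dunnett's post hoc test, p<0.05.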

hepatic gene expression [2] = experiment: Hepatic gene expression, Agilent 4 x 44K microarrays; format: in vivo, C57BL/6 mice
[3] = Hepatic tissue level quantification by HRGC/HRMS; format: in vivo, C57BL/6 mice; conditions: liver
[4] = system: liver of immature, ovariectomized C57BL/6 mice; experiment: Liver histopathology; format: in vivo
hepatic gene expression [5] = experiment: QRT-PCR verification of hepatic gene expression; format: in vivo, C57BL/6 mice
Cyp2c55 = experiment: Dose-response modeling of microarray data; format: in vivo, C57BL/6 mice; conditions: C57BL/6, mouse, liver, oral
Cyp2b10 = experiment: Dose-response modeling of microarray data; format: in vivo, C57BL/6 mice; conditions: C57BL/6, mouse, liver, oral
hepatic gene expression [6] = experiment: Dose-response modeling of microarray data; format: in vivo, C57BL/6 mice; conditions: Mus musculus, 24 h
[7] = Body and liver weights, time course study; format: in vivo, C57BL/6 mice; conditions: for Liver weight / Relative liver weight / Body weight gain / Terminal body weight: 300 mg/kg PCB153 or 30 μg/kg TCDD, mean ± SD, n=5; for Body weight gain: terminal body weight divided by body weight prior to dosing
[8] = hepatic mRNA, 300 mg/kg PCB153, maximum fold change, |fold change|≥1.5, P1(t)≥0.985
[9] = hepatic mRNA, 300 mg/kg PCB153, maximum fold change, |fold change|≥1.5, P1(t)≥0.985, 300 mg/kg
[10] = 300 mg/kg PCB153 or 30 μg/kg TCDD

For Clc1cc(Cl)c(-c2cc(Cl)c(Cl)cc2Cl)cc1Cl [PCB153, 2,2′,4,4′,5,5′-hexachlorobiphenyl], the Liver weight ([1]; 1 mg/kg) was 0.850 ± 0.121 g, the Relative liver weight ([1]; 1 mg/kg) was 0.059 ± 0.002 and the Body weight gain ([1]; 1 mg/kg) was 1.1 ± 0.0. It also gave a Terminal body weight ([1]; 1 mg/kg) of 14.3 ± 1.8 g, a Liver weight ([1]; 3 mg/kg) of 0.865 ± 0.119 g and a Relative liver weight ([1]; 3 mg/kg) of 0.060 ± 0.002. It also gave a Body weight gain ([1]; 3 mg/kg) of 1.1 ± 0.0, a Terminal body weight ([1]; 3 mg/kg) of 14.4 ± 1.7 g and a Liver weight ([1]; 10 mg/kg) of 0.721 ± 0.073 g. It also gave a Relative liver weight ([1]; 10 mg/kg) of 0.056 ± 0.004, a Body weight gain ([1]; 10 mg/kg) of 1.1 ± 0.1 and a Terminal body weight ([1]; 10 mg/kg) of 12.7 ± 1.1 g. It also gave a Liver weight ([1]; 30 mg/kg) of 0.836 ± 0.066 g, a Relative liver weight ([1]; 30 mg/kg) of 0.062 ± 0.001 and a Body weight gain ([1]; 30 mg/kg) of 1.1 ± 0.0. The Terminal body weight ([1]; 30 mg/kg) was 13.4 ± 1.0 g, the Liver weight ([1]; 100 mg/kg) was 0.829 ± 0.071 g and the Relative liver weight ([1]; 100 mg/kg) was 0.060 ± 0.002. For the same molecule, the Body weight gain ([1]; 100 mg/kg) was 1.1 ± 0.0, the Terminal body weight ([1]; 100 mg/kg) was 13.8 ± 1.1 g and the “Effect on relative liver weight (RLW), dose-response study” value ([1]; 300 mg/kg PCB153, 24 h) was “significantly increased RLW at 24 h”. The Liver weight ([1]; 300 mg/kg) was 0.855 ± 0.152 g, the Relative liver weight ([1]; 300 mg/kg) was 0.067 ± 0.003 and the Body weight gain ([1]; 300 mg/kg) was 1.1 ± 0.0. For the same molecule, the Terminal body weight ([1]; 300 mg/kg) was 12.7 ± 1.9 g, the “Induction of CAR/PXR regulated genes Cyp2b10, Cyp3a11, Ces2, Insig2, Abcc3” value (hepatic gene expression [2]; PCB153 dose-response study) was “dose-dependently induced” and the “PCB153 fold change, Abcc3” value (hepatic gene expression [2]; [8]) was 1.9 fold. For the same molecule, the “PCB153 fold change, Acsl3” value (hepatic gene expression [2]; [8]) was −3.1 fold, the “PCB153 fold change, Agpat4” value (hepatic gene expression [2]; [8]) was −1.9 fold and the “PCB153 fold change, Akr1b7” value (hepatic gene expression [2]; [8]) was 22.1 fold. For the same molecule, the “PCB153 fold change, Akr1c20” value (hepatic gene expression [2]; [8]) was −2.3 fold, the “PCB153 fold change, Aox1” value (hepatic gene expression [2]; [8]) was 2.9 fold and the “PCB153 fold change, Cdca2” value (hepatic gene expression [2]; [8]) was 2.8 fold. The “PCB153 fold change, Cds2” value (hepatic gene expression [2]; [8]) was 1.7 fold, the “PCB153 fold change, Ces2” value (hepatic gene expression [2]; [8]) was 5.8 fold and the “PCB153 fold change, Cyp2b9” value (hepatic gene expression [2]; [8]) was 7.6 fold. For the same molecule, the “PCB153 fold change, Cyp2b10” value (hepatic gene expression [2]; [8]) was 27.5 fold, the “PCB153 fold change, Cyp2b23” value (hepatic gene expression [2]; [8]) was 19.7 fold and the “PCB153 fold change, Cyp2c54” value (hepatic gene expression [2]; [8]) was 2.4 fold. For the same molecule, the “PCB153 fold change, Cyp3a25” value (hepatic gene expression [2]; [8]) was 3.8 fold, the “PCB153 fold change, Dhfr” value (hepatic gene expression [2]; [8]) was −2.1 fold and the “PCB153 fold change, Elovl6” value (hepatic gene expression [2]; [8]) was −3.8 fold. The “PCB153 fold change, Fasn” value (hepatic gene expression [2]; [8]) was −3.9 fold, the “PCB153 fold change, Fmo5” value (hepatic gene expression [2]; [8]) was 3.0 fold and the “PCB153 fold change, Gadd45a” value (hepatic gene expression [2]; [8]) was 2.0 fold. For the same molecule, the “PCB153 fold change, Gpx2” value (hepatic gene expression [2]; [8]) was 1.7 fold, the “PCB153 fold change, Gsta2” value (hepatic gene expression [2]; [8]) was 4.1 fold and the “PCB153 fold change, Gstm4” value (hepatic gene expression [2]; [8]) was 4.0 fold. The “PCB153 fold change, Gstt3” value (hepatic gene expression [2]; [8]) was 1.7 fold, the “PCB153 fold change, Hmgcr” value (hepatic gene expression [2]; [8]) was −5.3 fold and the “PCB153 fold change, Hsd17b2” value (hepatic gene expression [2]; [8]) was −2.0 fold. The “PCB153 fold change, Insig2” value (hepatic gene expression [2]; [8]) was 5.9 fold, the “PCB153 fold change, Mad1l1” value (hepatic gene expression [2]; [8]) was 2.4 fold and the “PCB153 fold change, Myc” value (hepatic gene expression [2]; [8]) was 2.9 fold. For the same molecule, the “PCB153 fold change, Nol3” value (hepatic gene expression [2]; [8]) was 4.9 fold, the “PCB153 fold change, Pla2g12a” value (hepatic gene expression [2]; [8]) was 1.7 fold and the “PCB153 fold change, Slc1a4” value (hepatic gene expression [2]; [8]) was −2.5 fold. The “PCB153 fold change, Slc23a1” value (hepatic gene expression [2]; [8]) was 2.3 fold, the “PCB153 fold change, Smpd3” value (hepatic gene expression [2]; [8]) was 10.8 fold and the “PCB153 fold change, Srebf1” value (hepatic gene expression [2]; [8]) was −2.4 fold. The “PCB153 fold change, Srebf2” value (hepatic gene expression [2]; [8]) was −2.1 fold, the “PCB153 fold change, Ugdh” value (hepatic gene expression [2]; [8]) was 2.5 fold and the “PCB153 fold change, Cyp2c55” value (hepatic gene expression [2]; [9]) was 48 fold and 48.4 fold. For the same molecule, the “PCB153 fold change, Gadd45b” value (hepatic gene expression [2]; [9]) was 10.7 fold, the “PCB153 fold change, Zwint” value (hepatic gene expression [2]; [9]) was 1.8 fold and the Ccl9 expression (hepatic gene expression [2]; hepatic mRNA, PCB153) was “induced expression”. The “Down-regulation of Acsl3, Srebf1 and Srebf2” value (hepatic gene expression [2]; hepatic mRNA, PCB153) was −2.1 to −3.1 fold, the “Hepatic PCB153 levels in dose-response study” value ([3]; 24 h, 1-300 mg/kg, significantly different from controls) was “dose-dependent increase in hepatic levels” and the “Decrease of hepatic level after 7 days” value ([3]; 168 h vs 24 h, single gavage 300 mg/kg PCB153 or 30 μg/kg TCDD) was ~ 3.3 fold. For the same molecule, the “Hepatocellular hypertrophy, time course study” value ([4]; 300 mg/kg PCB153) was “increasing hypertrophic responses between 24 and 168 h; also recorded: induced hepatocellular hypertrophy between 24 and 168 h”, the “Hepatocellular vacuolization, dose-response study” value ([4]; 300 mg/kg PCB153, 24 h) was “induced the highest levels of hepatocellular vacuolization” and the “Hepatic lipid accumulation, Oil Red O staining” value [4, 10] was “no fatty accumulation”. For the same molecule, the “Necrosis and immune (mixed) cell infiltration in liver” value [4, 10] was “did not elicit immune cell infiltration or necrosis; also recorded: absent; also recorded: did not induce necrosis or immune cell infiltration”, the Hepatic inflammation ([4]; 300 mg/kg PCB153 or 30 μg/kg TCDD, time course) was “almost absent” and the “Hepatocellular vacuolization, time course study” value ([4]; 300 mg/kg PCB153 or 30 μg/kg TCDD, Fig. 2 at 168 h) was “minimal vacuolization and hepatocellular hypertrophy”. For the same molecule, the “Hepatocellular hypertrophy, dose-response study” value ([4]; PCB153, 24 h) was “incidences of hypertrophy were not observed”, the “Induction of AhR-battery genes (Cyp1a1, Cyp1a2, Tiparp)” value (hepatic gene expression [5]; 300 mg/kg PCB153 compared to TCDD, Fig. 6A-B) was “modestly induced” and the Cyp1a2 induction (hepatic gene expression [5]; hepatic mRNA, time course, 30 μg/kg TCDD (Fig. 6A) or 300 mg/kg PCB153 (Fig. 6B)) was ~ 1.8 fold. It also gave an Elovl5 fold change (hepatic gene expression [5]; hepatic mRNA, time course, 300 mg/kg PCB153 or 30 μg/kg TCDD (Fig. 6A-B)) of −1.9 fold, an ED50 at 24 h (Cyp2c55) of 31.7 mg/kg and an ED50 at 24 h (Cyp2b10) of 38.1 mg/kg. For the same molecule, the ED50 (hepatic gene expression [6]; read-out: ED50, Abcc3) was 2.9 mg/kg, the ED50 (hepatic gene expression [6]; read-out: ED50, Entpd5) was 34.2 mg/kg and the ED50 (hepatic gene expression [6]; read-out: ED50, Nol3) was 33.9 mg/kg. For the same molecule, the “Effect on relative liver weight (RLW), time course study” value ([7]; 300 mg/kg PCB153) was “increased (p<0.05) relative liver weight (RLW) at 72 and 168 h”, the Liver weight ([7]; 4 h) was 0.712 ± 0.048 g and the Relative liver weight ([7]; 4 h) was 0.057 ± 0.001. The Body weight gain ([7]; 4 h) was 1.0 ± 0.0, the Terminal body weight ([7]; 4 h after single gavage) was 12.5 ± 0.8 g and the Liver weight ([7]; 12 h) was 0.730 ± 0.075 g. It also gave a Relative liver weight ([7]; 12 h) of 0.056 ± 0.003, a Body weight gain ([7]; 12 h) of 1.0 ± 0.0 and a Terminal body weight ([7]; 12 h after single gavage) of 13.0 ± 0.6 g. For the same molecule, the Liver weight ([7]; 24 h) was 0.813 ± 0.137 g, the Relative liver weight ([7]; 24 h) was 0.061 ± 0.009 and the Body weight gain ([7]; 24 h) was 1.1 ± 0.0. It also gave a Terminal body weight ([7]; 24 h after single gavage) of 13.3 ± 0.9 g, a Liver weight ([7]; 72 h) of 1.086 ± 0.135 g and a Relative liver weight ([7]; 72 h) of 0.069 ± 0.007. It also gave a Body weight gain ([7]; 72 h) of 1.1 ± 0.0, a Terminal body weight ([7]; 72 h after single gavage) of 15.7 ± 0.7 g and a Liver weight ([7]; 168 h) of 1.280 ± 0.074 g. It also gave a Relative liver weight ([7]; 168 h) of 0.072 ± 0.002, a Body weight gain ([7]; 168 h) of 1.4 ± 0.1 and a Terminal body weight ([7]; 168 h after single gavage) of 17.9 ± 1.2 g. For the same molecule, the “Effect on body weight gain” value ([7]; any of the PCB153 doses or time points) was “No significant decreases in body weight gain”.
